pIC50, pKi: −log10 of the molar value.
Tests used:
[1] = molecular target: 5-hydroxytryptamine receptor 6 (Homo sapiens, UniProt P50406); assay: Displacement of [3H]LSD from human 5HT6 receptor expressed in CHO-K1 membrane incubated for 60 mins by solid scintillation counting analysis; assay type: cell membranes
Cholinesterase [2] = molecular target: Cholinesterase (Equus caballus, UniProt P81908); assay: Inhibition of equine serum BuChE using BTC as substrate preincubated with enzyme for 5 mins followed by substrate addition for 5 mins by Ellman's method; assay type: cell-free
[3] = molecular target: Amyloid-beta precursor protein (Homo sapiens) (UniProt P05067); assay: Inhibition of amyloid beta (1 to 42) (unknown origin) self aggregation at 10 uM incubated for 24 to 48 hrs by Thioflavin-T based fluorometric assay; settings: time lower […], time upper 48.0 hrs
Cholinesterase [4] = molecular target: Cholinesterase (Homo sapiens, UniProt P06276); assay: Inhibition of BuChE in human plasma using BTC as substrate at 10 uM preincubated with enzyme for 5 mins followed by substrate addition for 5 mins by Ellman's method relative to control; assay type: cell-free; settings: time 10.0 min
Method in brief: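 Human plasma BuChE at 0.384 U/mL final, with DTNB in 0.1 M phosphate buffer pH 8.0. Compound at 10 µM screened, preincubated 5 min at 36 °C.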

Sequence of Amyloid-beta precursor protein (Homo sapiens) (P05067 whole entry): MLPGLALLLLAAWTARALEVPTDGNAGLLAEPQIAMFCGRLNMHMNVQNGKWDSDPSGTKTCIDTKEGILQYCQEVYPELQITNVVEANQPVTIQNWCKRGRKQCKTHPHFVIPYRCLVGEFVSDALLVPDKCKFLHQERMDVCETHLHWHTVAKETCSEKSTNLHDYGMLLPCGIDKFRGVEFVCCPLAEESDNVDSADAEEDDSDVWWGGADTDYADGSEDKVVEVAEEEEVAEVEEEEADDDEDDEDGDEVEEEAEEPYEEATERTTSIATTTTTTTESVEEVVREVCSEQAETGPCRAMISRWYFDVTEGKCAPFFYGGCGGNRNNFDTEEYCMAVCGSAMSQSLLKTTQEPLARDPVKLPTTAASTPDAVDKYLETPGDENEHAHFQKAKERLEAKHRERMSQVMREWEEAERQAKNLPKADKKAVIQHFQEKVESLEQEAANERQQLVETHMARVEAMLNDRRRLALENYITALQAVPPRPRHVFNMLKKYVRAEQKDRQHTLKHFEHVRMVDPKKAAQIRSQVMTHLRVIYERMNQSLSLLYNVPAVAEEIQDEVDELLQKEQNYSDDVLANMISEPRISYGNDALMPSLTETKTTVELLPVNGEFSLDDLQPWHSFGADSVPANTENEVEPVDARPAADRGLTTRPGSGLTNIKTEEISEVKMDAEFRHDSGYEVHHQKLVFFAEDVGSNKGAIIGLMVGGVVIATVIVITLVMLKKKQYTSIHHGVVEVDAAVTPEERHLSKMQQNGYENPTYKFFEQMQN
Sequence of Cholinesterase (Equus caballus, UniProt P81908) (P81908 whole entry): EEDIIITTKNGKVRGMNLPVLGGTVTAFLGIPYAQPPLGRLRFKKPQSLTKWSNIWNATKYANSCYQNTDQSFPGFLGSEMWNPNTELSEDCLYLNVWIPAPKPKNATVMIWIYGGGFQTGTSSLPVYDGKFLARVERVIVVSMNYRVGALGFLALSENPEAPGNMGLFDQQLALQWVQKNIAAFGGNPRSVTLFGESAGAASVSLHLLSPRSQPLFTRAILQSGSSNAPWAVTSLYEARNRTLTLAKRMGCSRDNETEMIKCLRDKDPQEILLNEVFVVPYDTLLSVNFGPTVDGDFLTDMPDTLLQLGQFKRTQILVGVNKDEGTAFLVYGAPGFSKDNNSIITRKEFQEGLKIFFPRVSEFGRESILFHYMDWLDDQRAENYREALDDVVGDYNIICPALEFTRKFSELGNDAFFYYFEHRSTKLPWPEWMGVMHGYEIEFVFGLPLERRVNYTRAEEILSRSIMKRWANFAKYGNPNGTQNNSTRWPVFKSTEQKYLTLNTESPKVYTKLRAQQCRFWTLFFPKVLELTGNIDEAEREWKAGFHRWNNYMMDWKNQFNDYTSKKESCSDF
Sequence of Cholinesterase (Homo sapiens, UniProt P06276) (P06276 whole entry): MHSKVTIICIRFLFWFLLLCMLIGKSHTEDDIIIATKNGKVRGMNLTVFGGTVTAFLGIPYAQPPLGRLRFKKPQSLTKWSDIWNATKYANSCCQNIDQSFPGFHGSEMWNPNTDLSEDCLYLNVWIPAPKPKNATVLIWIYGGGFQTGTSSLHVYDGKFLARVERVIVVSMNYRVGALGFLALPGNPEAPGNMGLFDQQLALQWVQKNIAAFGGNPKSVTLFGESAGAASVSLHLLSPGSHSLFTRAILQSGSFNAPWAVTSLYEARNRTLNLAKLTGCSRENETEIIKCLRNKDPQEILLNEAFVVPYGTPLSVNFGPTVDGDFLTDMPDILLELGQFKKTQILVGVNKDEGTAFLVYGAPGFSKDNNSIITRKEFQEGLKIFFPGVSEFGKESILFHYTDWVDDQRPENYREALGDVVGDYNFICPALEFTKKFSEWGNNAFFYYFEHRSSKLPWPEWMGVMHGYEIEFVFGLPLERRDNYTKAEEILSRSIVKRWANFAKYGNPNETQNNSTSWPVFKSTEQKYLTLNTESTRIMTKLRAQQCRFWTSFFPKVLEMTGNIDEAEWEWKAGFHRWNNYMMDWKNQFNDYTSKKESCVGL
Sequence of 5-hydroxytryptamine receptor 6 (P50406 whole entry): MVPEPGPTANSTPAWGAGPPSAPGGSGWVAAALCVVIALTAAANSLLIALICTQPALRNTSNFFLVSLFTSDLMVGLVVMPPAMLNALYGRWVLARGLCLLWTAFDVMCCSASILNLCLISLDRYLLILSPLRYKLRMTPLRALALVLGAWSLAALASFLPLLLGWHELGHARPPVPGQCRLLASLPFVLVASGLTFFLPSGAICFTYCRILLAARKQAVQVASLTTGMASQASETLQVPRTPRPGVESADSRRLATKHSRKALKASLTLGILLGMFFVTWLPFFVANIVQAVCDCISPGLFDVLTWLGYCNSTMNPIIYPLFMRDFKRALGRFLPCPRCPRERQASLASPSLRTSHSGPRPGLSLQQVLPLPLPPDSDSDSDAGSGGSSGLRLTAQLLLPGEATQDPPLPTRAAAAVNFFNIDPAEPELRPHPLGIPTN

| Compound | pKi [1] | pIC50 (Cholinesterase [2]) | inhibition [3] [%] | inhibition (Cholinesterase [4]) [%] |
| --- | --- | --- | --- | --- |
| CCOc1cccc(CNCCOc2cccc3c2ccn3S(=O)(=O)c2ccccc2)c1 | 8.52 | 5.62 | < 20 | < 50 |
| O=S(=O)(c1ccccc1)n1ccc2c(OCCNCc3cccc(C(F)(F)F)c3)cccc21 | 8.40 | 5.66 | < 20 | < 50 |
| O=S(=O)(c1ccccc1)n1ccc2c(OCCNCc3cc(Cl)cc(Cl)c3)cccc21 |  | 6.38 |  |  |
| CN(C)c1cccc(CNCCOc2cccc3c2ccn3S(=O)(=O)c2ccccc2)c1 | 8.22 | 6.05 | < 20 | < 50 |
| c1ccc(CNCCOc2cccc3c2ccn3Cc2ccccc2)cc1 | 6.63 | 6.20 | 71.3 | < 50 |
| CC(C)(C)OC(=O)N1CCCC(CNCCOc2cccc3c2CC(=O)N3Cc2ccccc2)C1 (configuration not stated) | 6.84 | 5.96 | 65.2 | < 50 |
| O=S(=O)(c1ccccc1)N1CCc2c(OCCNCc3ccccc3)cccc21 |  | 5.88 |  |  |
| CC(=O)Oc1ccc(CNCCOc2cccc3c2CCN3S(=O)(=O)c2ccccc2)cc1 | 7.15 | 6.18 | < 20 | < 50 |
| COC(=O)c1ccc(CNCCOc2cccc3c2ccn3S(=O)(=O)c2ccccc2)cc1 | 7.89 | 4.84 | < 20 | < 50 |
| O=S(=O)(c1ccccc1)n1ccc2c(OCCNCc3ccc4c(c3)OCCO4)cccc21 | 9.30 | 5.66 | < 20 | < 50 |
| Cc1ccc(CNCCOc2cccc3c2ccn3S(=O)(=O)c2ccccc2)o1 | 8.52 | 5.52 | < 20 | < 50 |
| O=S(=O)(c1ccccc1)n1ccc2c(OCCNCc3ccccn3)cccc21 | 9.40 | 5.89 | < 20 | < 50 |
| CCOc1ccc(CNCCOc2cccc3c2ccn3S(=O)(=O)c2ccccc2)cc1 | 7.89 | 5.48 | < 20 | < 50 |
| CN(CCOc1cccc2c1ccn2S(=O)(=O)c1ccccc1)Cc1ccccc1 | 7.57 | 5.85 | < 20 | < 50 |
| CC(C)(C)OC(=O)N1CCC(CNCCOc2cccc3c2ccn3S(=O)(=O)c2ccccc2)CC1 | 8.15 | 5.32 | 69.7 | < 50 |
| CC(=O)Nc1ccc(CNCCOc2cccc3c2ccn3S(=O)(=O)c2ccccc2)cc1 | 9.52 | 5.42 | < 20 | < 50 |
| Cc1cccc(CNCCOc2cccc3c2CCN3Cc2ccccc2)c1 | 5.83 | 5.90 | 72.6 | < 50 |
| CN(C)c1ccc(CNCCOc2cccc3c2ccn3S(=O)(=O)c2ccccc2)cc1 | 8.46 | 5.51 | < 20 | < 50 |
| O=S(=O)(c1ccccc1)n1ccc2c(N3CCN(Cc4ccccc4)CC3)cccc21 | 7.22 |  | < 20 | < 50 |
| CSc1ccc2c(c1)C(N1CCN(C)CC1)Cc1ccccc1S2 (configuration not stated) |  |  |  | < 50 |
| CNCCOc1cccc2c1ccn2S(=O)(=O)c1ccccc1 | 8.80 |  | < 20 | < 50 |
| Cc1cccc(CNCCOc2cccc3c2ccn3Cc2ccccc2)c1 | 6.53 | 6.02 |  | < 50 |
| O=S(=O)(c1cccc2ccccc12)n1ccc2c(OCCNCc3ccccc3)cccc21 |  | 6.40 |  |  |
| O=S(=O)(c1ccccc1)n1ccc2c(OCCNCc3ccncc3)cccc21 | 8.52 |  | < 20 | < 50 |
| CC(C)(C)OC(=O)N1CCCC(CNCCOc2cccc3c2ccn3S(=O)(=O)c2cccc3ccccc23)C1 (configuration not stated) |  | 8.24 |  |  |
| COc1ccc(NS(=O)(=O)c2ccc(I)cc2)cc1N1CCN(C)CC1 |  |  |  | < 50 |
